Active and inactive are the calls of the source. The rule behind the calls is not given here.
How the values were obtained:
[1] = target: T1, Transient receptor potential cation channel subfamily V member 2 (Rattus norvegicus, UniProt Q9WUD2); assay: Antagonist activity at recombinant rat TRPV2 expressed in HEK293 cells assessed as inhibition of LPC-induced Ca2+ levels preincubated for 5 mins followed by agonist addition by Fuo-4-AM based spectrofluorimetry; assay type: cell-based
T1 sequence (Q9WUD2 whole entry): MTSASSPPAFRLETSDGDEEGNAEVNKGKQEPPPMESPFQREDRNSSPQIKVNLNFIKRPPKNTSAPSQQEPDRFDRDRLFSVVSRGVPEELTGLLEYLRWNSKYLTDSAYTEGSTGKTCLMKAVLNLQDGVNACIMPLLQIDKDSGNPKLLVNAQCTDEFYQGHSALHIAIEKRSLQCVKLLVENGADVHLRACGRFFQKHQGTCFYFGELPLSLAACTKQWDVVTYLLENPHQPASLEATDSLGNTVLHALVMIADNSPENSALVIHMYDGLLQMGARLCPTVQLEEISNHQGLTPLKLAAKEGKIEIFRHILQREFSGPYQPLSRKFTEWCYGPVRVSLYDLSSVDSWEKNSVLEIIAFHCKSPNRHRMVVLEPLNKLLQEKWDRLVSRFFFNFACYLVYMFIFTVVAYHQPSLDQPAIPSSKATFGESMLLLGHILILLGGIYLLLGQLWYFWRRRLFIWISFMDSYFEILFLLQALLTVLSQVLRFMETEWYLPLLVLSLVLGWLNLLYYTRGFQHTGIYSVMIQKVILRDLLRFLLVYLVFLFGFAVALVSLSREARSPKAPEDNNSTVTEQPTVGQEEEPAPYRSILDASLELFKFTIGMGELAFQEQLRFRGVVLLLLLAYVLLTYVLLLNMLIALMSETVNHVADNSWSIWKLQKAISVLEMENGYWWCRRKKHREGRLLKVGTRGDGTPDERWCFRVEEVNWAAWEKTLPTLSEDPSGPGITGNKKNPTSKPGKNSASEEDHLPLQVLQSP
Procedure, shortened: (§1)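 HEK-293 cells heterologously expressing rat TRPV2, fluorometric intracellular Ca2+ assay. Cells are preincubated 5 min with varying test concentrations, then challenged with LPC (3 µM) or CBD (2 µM). Inhibition of the agonist-evoked [Ca2+]i rise gives IC50 (µM).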

[2] = target: T1, Transient receptor potential cation channel subfamily V member 2; assay: Antagonist activity at recombinant rat TRPV2 expressed in HEK293 cells assessed as inhibition of CBD-induced Ca2+ levels preincubated for 5 mins followed by agonist addition by Fuo-4-AM based spectrofluorimetry; assay type: cell-based; procedure, shortened: as §1
[3] = target: T2, Transient receptor potential cation channel subfamily V member 2 (Rattus norvegicus) (UniProt Q9WUD2); assay: Non-competitive antagonist activity at recombinant rat TRPV2 expressed in HEK293 cells assessed as inhibition of CBD-induced Ca2+ levels preincubated for 5 mins followed by agonist addition by Fuo-4-AM dependent spectrofluorimetry based Schild analysis; assay type: cell-based
T2 sequence (whole entry): T1 sequence (Q9WUD2 whole entry)
Procedure, shortened: (§2)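 Schild analysis in rat TRPV2-HEK-293 cells by fluorometric Ca2+ assay. Full LPC or CBD concentration–response curves are run at increasing antagonist concentrations. Each agonist concentration is expressed as percent of its effect at 2x10-4 M without antagonist.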

[4] = target: T2, Transient receptor potential cation channel subfamily V member 2 (Rattus norvegicus); assay: Non-competitive antagonist activity at recombinant rat TRPV2 expressed in HEK293 cells assessed as inhibition of LPC-induced Ca2+ levels preincubated for 5 mins followed by agonist addition by Fuo-4-AM dependent spectrofluorimetry based Schild analysis; assay type: cell-based; procedure, shortened: as §2
[5] = target: Transient receptor potential cation channel subfamily V member 1 (Homo sapiens, UniProt Q8NER1); assay: Agonist activity at recombinant human TRPV1 expressed in HEK293 cells assessed as induction of Ca2+ levels by Fuo-4-AM based spectrofluorimetry
Transient receptor potential cation channel subfamily V member 1, sequence (Q8NER1 whole entry): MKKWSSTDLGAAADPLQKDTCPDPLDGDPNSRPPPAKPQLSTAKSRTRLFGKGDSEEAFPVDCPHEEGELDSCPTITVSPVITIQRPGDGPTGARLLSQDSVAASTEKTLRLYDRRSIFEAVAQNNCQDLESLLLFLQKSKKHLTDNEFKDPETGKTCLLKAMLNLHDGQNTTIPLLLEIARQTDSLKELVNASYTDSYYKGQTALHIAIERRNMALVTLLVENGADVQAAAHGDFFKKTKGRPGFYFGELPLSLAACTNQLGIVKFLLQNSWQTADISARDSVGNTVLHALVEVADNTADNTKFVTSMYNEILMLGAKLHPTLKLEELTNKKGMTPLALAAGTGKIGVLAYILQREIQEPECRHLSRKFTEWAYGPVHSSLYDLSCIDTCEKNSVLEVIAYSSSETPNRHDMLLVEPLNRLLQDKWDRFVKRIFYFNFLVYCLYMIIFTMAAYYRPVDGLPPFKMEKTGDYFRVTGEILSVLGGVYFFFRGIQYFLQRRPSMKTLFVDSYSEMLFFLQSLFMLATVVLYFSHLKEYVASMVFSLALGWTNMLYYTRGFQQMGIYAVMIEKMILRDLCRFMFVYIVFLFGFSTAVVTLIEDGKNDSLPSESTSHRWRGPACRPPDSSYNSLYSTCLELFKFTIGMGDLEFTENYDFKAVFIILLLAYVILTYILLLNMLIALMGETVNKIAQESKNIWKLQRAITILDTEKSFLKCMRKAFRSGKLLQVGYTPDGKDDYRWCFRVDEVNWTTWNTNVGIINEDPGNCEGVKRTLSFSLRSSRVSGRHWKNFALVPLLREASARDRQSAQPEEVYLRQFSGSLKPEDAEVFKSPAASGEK

With CCCCCCCC/C=C\CCCCCCCC(=O)N/N=C/c1ccc(O)c(OC)c1 the IC50 [1] was 120 nM and the IC50 [2] was 3000 nM.
CCCCCCCCCCCCCCCCSCCC(=O)NCc1ccc(O)c(OC)c1 gave an IC50 [1] of 3800 nM.
With CCCCCCCCCCCCCCCCCC(N)=O [OCTADECANOIC ACID AMIDE] the IC50 [1] was > 10000 nM and the IC50 [2] was > 10000 nM.
In the case of CCCCCC[C@@H](O)C/C=C/CCCCCCCC(=O)NCc1ccc(O)c(OC)c1, the IC50 [1] is reported as > 10000 nM and the IC50 [2] is reported as 7500 nM.
CCCCCCCC/C=C\CCCCCCCCSC[C@H](N)C(=O)NCc1ccc(O)c(OC)c1 gave an IC50 [1] of 1900 nM.
CCCCCCCC/C=C\CCCCCCCC(N)=O [OLEAMIDE] was tested, and the IC50 [1] was 2100 nM and the IC50 [2] was 2100 nM.
In the case of CC/C=C\C/C=C\C/C=C\C/C=C\C/C=C\CCCC(=O)NCCO, the IC50 [1] is reported as > 10000 nM and the IC50 [2] is reported as 2300 nM.
Compound CCCCC/C=C\C/C=C\CCCCCCCCSCCC(=O)NCc1ccc(O)c(OC)c1 has an IC50 [1] of 1400 nM and an IC50 [2] of 2800 nM.
With CCCCCC/C=C\CCCCCCCC(=O)NCCO the IC50 [1] was 3500 nM and the IC50 [2] was 1700 nM.
CCCCCCCCCCCCCCCCOC(=O)CSC[C@H](N)C(=O)NCc1ccc(O)c(OC)c1 showed an IC50 [1] of 1400 nM.
With CCCCCCC(=O)CC(O)CCCCCCCCC(=O)NCc1ccc(O)c(OC)c1 (configuration not stated) the IC50 [1] was > 10000 nM and the IC50 [2] was > 10000 nM.
For CCCCCCCCCCCCCCCC(=O)NCc1ccc(O)c(OC)c1, the IC50 [1] was > 10000 nM and the IC50 [2] was > 10000 nM.
CCCCCCCC/C=C\CCCCCCCCCCCC(N)=O gave an IC50 [1] of 670 nM and an IC50 [2] of 7100 nM.
For CCCCCCCC/C=C\CCCCCCCC[Se]C[C@H](N)C(=O)NCc1ccc(O)c(OC)c1, the inhibition [3] was “Active”, the IC50 [1] was 1700 nM and the inhibition [4] was “Active”. For the same compound, the IC50 [2] was 980 nM.
Compound CCCCC/C=C\C/C=C\CCCCCCCCCCCC(=O)NCc1ccc(O)c(OC)c1 has an IC50 [1] of 820 nM and an IC50 [2] of 1800 nM.
In the case of CCCCCCCCCCCCCCCC(=O)O [PALMITIC ACID], the IC50 [1] is reported as > 10000 nM and the IC50 [2] is reported as > 10000 nM.
In the case of CCCCC/C=C\C/C=C\CCCCCCCC(=O)NCCO [LINOLEOYLETHANOLAMIDE], the IC50 [1] is reported as 1400 nM and the IC50 [2] is reported as 650 nM.
For CCCCCCCCCCCCCCCCCC(=O)NCc1ccc(O)c(OC)c1, the IC50 [1] was > 10000 nM and the IC50 [2] was > 10000 nM.
For CCCCCCCCCCCCCCCCOC(=O)CSCCC(=O)NCc1ccc(O)c(OC)c1, the IC50 [1] was > 10000 nM.
In the case of CCCCC/C=C\C/C=C\C/C=C\C/C=C\CCCC(=O)NCCO [ANANDAMIDE], the IC50 [1] is reported as 8600 nM and the IC50 [2] is reported as 960 nM.
For CCCCCCCCCCCCCCCCCCCC(=O)NCc1ccc(O)c(OC)c1, the IC50 [1] was 3100 nM and the IC50 [2] was > 10000 nM.
CCCCCCCCCCCCCCCCCC(=O)NCCO [N-(2-HYDROXYETHYL)STEARAMIDE] was tested, and the IC50 [1] was > 10000 nM and the IC50 [2] was > 10000 nM.
With CCCCCCCC/C=C\CCCCCCCC(=O)NCCO [OLEOYLETHANOLAMIDE] the IC50 [1] was 1800 nM and the IC50 [2] was 5400 nM.
In the case of CCCCCCC(=O)C/C=C/CCCCCCCC(=O)NCc1ccc(O)c(OC)c1, the IC50 [1] is reported as > 10000 nM and the IC50 [2] is reported as 4400 nM.
CCCCC/C=C\C/C=C\CCCCCCCCCCCC(=O)O was tested, and the IC50 [1] was > 10000 nM and the IC50 [2] was > 10000 nM.
CCCCCCCCCCCCCCCC[Se]CCC(=O)NCc1ccc(O)c(OC)c1 was tested, and the IC50 [1] was 4300 nM.
For CCCCC/C=C\C/C=C\CCCCCCCC(=O)NCc1ccc(O)c(OC)c1, the IC50 [1] was 2600 nM and the IC50 [2] was 2100 nM.
With CCCCCCCCCCCCCCCC(N)=O [PALMITAMIDE] the IC50 [1] was > 10000 nM and the IC50 [2] was > 10000 nM.
CCCCCCCC/C=C\CCCCCCCCCCCC(=O)O [ERUCIC ACID] was tested, and the IC50 [1] was > 10000 nM and the IC50 [2] was > 10000 nM.
For CCCCCCCCCCCCCCCC(=O)NCCO [PALMIDROL], the IC50 [1] was > 10000 nM and the IC50 [2] was > 10000 nM.
Work on CCCCC/C=C\C/C=C\CCCCCCCC(N)=O yielded an IC50 [1] of 2200 nM and an IC50 [2] of 1200 nM.
In the case of NCCOB(c1ccccc1)c1ccccc1, the EC50 [5] is reported as 129 µM.
With CCCCCC[C@@H](O)C/C=C\CCCCCCCCSCCC(=O)NCc1ccc(O)c(OC)c1 the IC50 [1] was > 10000 nM.
CCCCCC[C@H](C/C=C\CCCCCCCC[Se]CCC(=O)NCc1ccc(O)c(OC)c1)OC(=O)Cc1ccccc1 was tested, and the IC50 [1] was > 10000 nM and the IC50 [2] was 2300 nM.
CC/C=C\C/C=C\C/C=C\C/C=C\C/C=C\C/C=C\CCC(=O)NCCO was tested, and the IC50 [1] was > 10000 nM and the IC50 [2] was 1630 nM.
In the case of CCCCCCCC/C=C\CCCCCCCCSCCC(=O)NCc1ccc(O)c(OC)c1, the IC50 [1] is reported as 2500 nM.
For CCCCCCCCCCCCCCCCCCCC(=O)O [ARACHIDIC ACID], the IC50 [1] was > 10000 nM and the IC50 [2] was > 10000 nM.
CCCCCC[C@H](C/C=C\CCCCCCCCSCCC(=O)NCc1ccc(O)c(OC)c1)OC(=O)Cc1ccccc1 was tested, and the IC50 [1] was > 10000 nM.
In the case of CCCCCC[C@@H](O)C/C=C\CCCCCCCC[Se]CCC(=O)NCc1ccc(O)c(OC)c1, the inhibition [3] is reported as “Active”, the IC50 [1] is reported as > 10000 nM and the IC50 [2] is reported as 1400 nM.
In the case of CCCCCCCC/C=C\CCCCCCCCCCCC(=O)NCCO, the IC50 [1] is reported as 740 nM, the inhibition [4] is reported as “Active” and the IC50 [2] is reported as > 10000 nM.
For CCCCCCCCCCCCCCCCCCCC(N)=O, the IC50 [1] was > 10000 nM and the IC50 [2] was > 10000 nM.
In the case of CCCCCCCC/C=C\CCCCCCCC(=O)O [OLEIC ACID], the IC50 [1] is reported as > 10000 nM and the IC50 [2] is reported as > 10000 nM.
For CCCCC/C=C\C/C=C\CCCCCCCC[Se]CCC(=O)NCc1ccc(O)c(OC)c1, the IC50 [1] was 1400 nM and the IC50 [2] was 2300 nM.
CCCCC/C=C\C/C=C\C/C=C\C/C=C\CCCC(=O)O [ARACHIDONIC ACID] was tested, and the IC50 [1] was > 10000 nM and the IC50 [2] was > 10000 nM.
CCCCCCCC/C=C\CCCCCCCC[Se]CCC(=O)NCc1ccc(O)c(OC)c1 showed an IC50 [1] of 1800 nM and an IC50 [2] of 3200 nM.
CCCCCCCCCCCCCCCCCCCC(=O)NCCO was tested, and the IC50 [1] was > 10000 nM and the IC50 [2] was > 10000 nM.
For CCCCCCCC/C=C\CCCCCCCC(=O)NCc1ccc(O)c(OC)c1 [OLVANIL], the inhibition [3] was “Active”, the IC50 [1] was 160 nM and the inhibition [4] was “Active”. For the same compound, the IC50 [2] was 1700 nM.
Work on CCCCCCCCCCCCCCCC[Se]C[C@H](N)C(=O)NCc1ccc(O)c(OC)c1 yielded an IC50 [1] of 1200 nM.
CCCCCCCCCCCCCCCC(=O)N/N=C/c1ccc(O)c(OC)c1 showed an IC50 [1] of 280 nM and an IC50 [2] of 6000 nM.
In the case of CCCCCCCC/C=C\CCCCCCCCCCCC(=O)NCc1ccc(O)c(OC)c1, the IC50 [1] is reported as 490 nM and the IC50 [2] is reported as 1500 nM.
CCCCCCCCCCCCCCCCSC[C@H](N)C(=O)NCc1ccc(O)c(OC)c1 showed an IC50 [1] of 1400 nM.

From ChEMBL document CHEMBL4229558, “Elongation of the Hydrophobic Chain as a Molecular Switch: Discovery of Capsaicin Derivatives and Endogenous Lipids as Potent Transient Receptor Potential Vanilloid Channel 2 Antagonists” (J Med Chem, 2018)
